Here are results for one molecule from PubChem BioAssay AID651931 (Vanderbilt Specialized Chemistry Center, 2012).

Active and inactive are the calls of the source. The rule behind the calls is not given here.

The target of the assay is Muscarinic acetylcholine receptor M3 (Rattus norvegicus) (UniProt P08483). In words: rat M3 positive allosteric modulation check – CHO cells, calcium flux, selectivity assay for M5 PAM discovery project (AID 651931). The conditions noted are these: CHO-K1 rat M3, Fluo-4 calcium flux, ACh EC20; series mostly up to 30 µM. The procedure, abridged: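 material = Fluo-4-loaded stable M3 CHO-K1 cells | also added = acetylcholine, EC20 | compound = 0.3% final DMSO | signal = Fluo-4 calcium flux | medium = HBSS, pH 7.4, plus 2.5 mM probenecid and 20 mM HEPES | read-out basis = % of maximal ACh response | incubation = dye load 45-60 min, 1.5 min compound, 50 s ACh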
On the technique in general: A change in cytosolic calcium serves as a functional read-out for many receptors and channels.

Muscarinic acetylcholine receptor M3 (Rattus norvegicus), sequence (P08483 whole entry, looked up): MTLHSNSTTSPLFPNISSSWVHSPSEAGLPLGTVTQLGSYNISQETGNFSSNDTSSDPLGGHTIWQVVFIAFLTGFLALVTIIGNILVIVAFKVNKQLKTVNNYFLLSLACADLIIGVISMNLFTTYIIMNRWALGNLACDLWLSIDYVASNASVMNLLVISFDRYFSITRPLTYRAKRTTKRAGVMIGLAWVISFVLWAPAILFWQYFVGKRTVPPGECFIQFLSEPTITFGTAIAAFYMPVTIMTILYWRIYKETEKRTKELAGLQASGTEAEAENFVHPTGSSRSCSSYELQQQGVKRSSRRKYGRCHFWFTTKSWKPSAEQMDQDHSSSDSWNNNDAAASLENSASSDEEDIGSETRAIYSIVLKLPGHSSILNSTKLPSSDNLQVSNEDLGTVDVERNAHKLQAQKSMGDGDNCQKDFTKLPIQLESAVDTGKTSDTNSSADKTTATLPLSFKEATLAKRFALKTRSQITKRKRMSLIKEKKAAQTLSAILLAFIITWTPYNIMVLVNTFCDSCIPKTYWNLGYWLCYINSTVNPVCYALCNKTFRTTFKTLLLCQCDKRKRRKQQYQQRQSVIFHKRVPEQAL

`O=C1C(=O)N(CCOc2ccccc2)c2ccc(OC(F)(F)F)cc21`: the result was inactive.
